In ChEMBL document CHEMBL4732158, “Bicyclic Ligand-Biased Agonists of S1P: Exploring Side Chain Modifications to Modulate the PK, PD, and Safety Profiles” (J Med Chem, 2021):
Active and inactive are the calls of the source. The calls are words filed in the database; no cut-off is given here.

Columns and labels:
[1] = Antimigratory activity against human T cells assessed as inhibition of S1P-induced T cell migration preincubated for 10 mins followed by addition of S1P measured after 120 mins by calcein-AM dye based fluorescence analysis; assay type: functional
[2] = biological target: Sphingosine 1-phosphate receptor 3 (Homo sapiens, UniProt Q99500); test: Agonist activity at recombinant human S1P3 expressed in CHO cell membranes assessed as stimulation of [35S]-GTPgammaS binding measured after 45 mins by liquid scintillation counting method; assay type: functional, Membrane
Chain of Sphingosine 1-phosphate receptor 3 (Q99500 whole entry, the tested form may be a part): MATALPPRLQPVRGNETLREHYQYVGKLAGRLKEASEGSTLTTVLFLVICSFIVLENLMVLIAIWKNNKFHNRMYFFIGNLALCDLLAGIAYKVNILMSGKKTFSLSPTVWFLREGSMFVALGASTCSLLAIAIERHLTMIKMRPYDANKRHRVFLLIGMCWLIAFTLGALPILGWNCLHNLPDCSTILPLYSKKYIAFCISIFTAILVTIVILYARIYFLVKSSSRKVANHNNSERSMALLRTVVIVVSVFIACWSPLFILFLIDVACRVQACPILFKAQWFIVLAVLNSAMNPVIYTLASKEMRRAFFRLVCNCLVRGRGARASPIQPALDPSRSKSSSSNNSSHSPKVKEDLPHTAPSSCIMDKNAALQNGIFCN

[3] = biological target: T1, Sphingosine 1-phosphate receptor 1 (Homo sapiens, UniProt P21453); test: Agonist activity at human recombinant C-terminal GFP-fused S1P1 expressed in CHO cells assessed as induction of receptor internalization incubated for 50 mins by fluorescence based confocal laser scanning microscopic analysis; assay type: cell-based
T1 sequence (P21453 whole entry, the tested form may be a part): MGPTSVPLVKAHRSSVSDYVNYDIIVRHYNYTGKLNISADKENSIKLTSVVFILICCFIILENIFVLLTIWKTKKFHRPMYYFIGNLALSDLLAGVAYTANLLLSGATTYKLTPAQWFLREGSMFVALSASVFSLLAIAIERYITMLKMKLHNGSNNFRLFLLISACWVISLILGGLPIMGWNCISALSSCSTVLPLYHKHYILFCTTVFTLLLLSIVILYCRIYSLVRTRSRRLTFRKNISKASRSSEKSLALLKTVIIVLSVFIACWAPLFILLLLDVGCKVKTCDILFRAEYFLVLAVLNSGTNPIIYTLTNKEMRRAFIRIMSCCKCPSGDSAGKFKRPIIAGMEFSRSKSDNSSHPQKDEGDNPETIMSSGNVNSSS

[4] = biological target: T1, Sphingosine 1-phosphate receptor 1; test: Agonist activity at recombinant human S1P1 expressed in CHO cell membranes assessed as stimulation of [35S]-GTPgammaS binding measured after 45 mins by liquid scintillation counting method; assay type: functional, Cell membrane
[5] = biological target: T1, Sphingosine 1-phosphate receptor 1; test: Agonist activity at human recombinant S1P1 expressed in CHO cells assessed as stimulation of ERK phosphorylation incubated for 7 mins by microplate reader analysis; assay type: cell-based
[6] = biological target: T1, Sphingosine 1-phosphate receptor 1; test: Displacement of [33P]-SIP from human recombinant S1P1 expressed in CHO cell membranes measured after 45 mins by TopCount scintillation counting method; parameters: species or system Cell membrane
[7] = Drug concentration in Lewis rat blood assessed as concentration of parent compound at 2 mg/kg, po measured at 4 hrs by LC-MS/MS analysis; assay type: ADME, organism-based; details: in vivo, 2 mg/kg, 4 h, 2 mg/kg, 4 h, read-out: Ct
How it was run: (§1)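 Lewis rats (n = 2−4) dosed orally at 0.5, 1, 2 or 5 mg/kg; blood parent and phosphate metabolite concentrations and lymphocyte counts taken 4 and 24 h post-dose; phosphate-to-parent ratio from 24 h levels; significance versus vehicle by ANOVA with Dunnett's test.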

[8] = Pulmonary toxicity in Lewis rat assessed as fold elevation of BAL protein content at 2 mg/kg, po by chemistry analyzer based analysis relative to control; assay type: organism-based; details: in vivo
How it was run: (§2)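 Lewis rats dosed orally; bronchoalveolar lavage protein measured at study end, expressed as fold over vehicle control.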

[9] = Drug concentration in Lewis rat blood assessed as concentration of parent compound at 2 mg/kg, po measured at 24 hrs by LC-MS/MS analysis; assay type: ADME, organism-based; details: in vivo, read-out: Ct; how it was run: as §1
[10] = Cardiotoxicity in human iPSC derived cardiomyocytes assessed as change in heart rate at 10 nM measured over 2 hrs by multi-electrode array relative to control; assay type: toxicity, cell-based; details: stem cell-derived cardiomyocyte, 0.01 µM
How it was run: (§3)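 Phosphate metabolite of each compound prepared and tested on cultured human induced pluripotent stem cell-derived cardiomyocytes at 1 and 10 nM; beat rate change averaged over three or more replicates per concentration unless noted (some n = 2).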

[11] = Reduction in circulating lymphocytes count in Lewis rat at 2 mg/kg, po measured at 24 hrs by hematology analyzer based analysis; assay type: Functional, organism-based; parameters: scale not given: the % may be the effect or the level left; details: in vivo
How it was run: (§4)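 Lewis rats (n = 2−4) dosed orally; whole-blood lymphocyte counts taken 4 h and 24 h after dosing and reduction expressed versus vehicle-treated rats. Significance by ANOVA with Dunnett's test (p < 0.05 vs vehicle). Blood levels of parent and phosphate metabolite measured at the same time points in this PK/PD screen.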

[12] = Cardiotoxicity in human iPSC derived cardiomyocytes assessed as change in heart rate at 1 nM measured over 2 hrs by multi-electrode array relative to control; assay type: toxicity, cell-based; details: stem cell-derived cardiomyocyte, 0.001 µM; how it was run: as §3
[13] = Ratio of drug metabolism in Lewis rat blood assessed as phosphate ester metabolite to parent drug at 2 mg/kg, po measured at 24 hrs by LC-MS/MS analysis; assay type: ADME, organism-based; details: in vivo; how it was run: as §1
Rattus norvegicus [14] = test: Reduction in circulating lymphocytes count in Lewis rat at 2 mg/kg, po measured at 4 hrs by hematology analyzer based analysis; assay type: functional; parameters: scale not given: the % may be the effect or the level left; details: 2 mg/kg, 4 h; how it was run: as §4
[15] = Half life in Lewis rat at 2 mg/kg, po measured at 4 to 72 hrs; assay type: ADME, organism-based; details: in vivo, 2 mg/kg, time 4-72 hrs
How it was run: (§5)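 Half-life estimated from oral-dosing blood PK profiles in Lewis rats sampled at four time points: 4, 24, 48 and 72 h.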

[16] = Drug concentration in Lewis rat blood assessed as concentration of parent compound at 5 mg/kg, po measured at 4 hrs by LC-MS/MS analysis; assay type: ADME, organism-based; details: read-out: Ct; how it was run: as §1
Rattus norvegicus [17] = test: Reduction in circulating lymphocytes count in Lewis rat at 5 mg/kg, po measured at 4 hrs by hematology analyzer based analysis; assay type: functional; parameters: scale not given: the % may be the effect or the level left; how it was run: as §4
[18] = Drug concentration in Lewis rat blood assessed as concentration of parent compound at 5 mg/kg, po measured at 24 hrs by LC-MS/MS analysis; assay type: ADME, organism-based; details: Lewis, blood, read-out: Ct; how it was run: as §1
[19] = Reduction in circulating lymphocytes count in Lewis rat at 5 mg/kg, po measured at 24 hrs by hematology analyzer based analysis; assay type: ADME, organism-based; parameters: scale not given: the % may be the effect or the level left; details: in vivo; how it was run: as §4
[20] = Pulmonary toxicity in Lewis rat assessed as fold elevation of BAL protein content at 5 mg/kg, po by chemistry analyzer based analysis relative to control; assay type: organism-based; details: in vivo; how it was run: as §2
[21] = Drug metabolism in Lewis rat blood assessed as parent compound concentration at 0.5 mg/kg, po measured at 24 hrs by LC-MS/MS analysis; assay type: ADME, organism-based; details: in vivo, 0.5 mg/kg, 24 h, BLD = below limit of detection; how it was run: as §1
[22] = Reduction in circulating lymphocytes count in Lewis rat at 0.5 mg/kg, po measured at 4 hrs by hematology analyzer based analysis; assay type: ADME, organism-based; parameters: scale not given: the % may be the effect or the level left; details: in vivo; how it was run: as §1
[23] = Reduction in circulating lymphocytes count in Lewis rat at 0.5 mg/kg, po measured at 24 hrs by hematology analyzer based analysis; assay type: ADME, organism-based; parameters: scale not given: the % may be the effect or the level left; details: in vivo; how it was run: as §1
[24] = Drug metabolism in Lewis rat blood assessed as parent compound concentration at 0.5 mg/kg, po measured at 4 hrs by LC-MS/MS analysis; assay type: ADME, organism-based; details: in vivo, 0.5 mg/kg, 4 h, BLD = below limit of detection; how it was run: as §1
Rattus norvegicus [25] = test: Antiinflammatory activity in complete freund's adjuvant-induced Lewis rat model of arthritis assessed as reduction in paw edema administered via oral gavage once daily by plethysmometric method; assay type: functional, organism-based
Rattus norvegicus [26] = test: Antiinflammatory activity in complete freund's adjuvant-induced Lewis rat model of arthritis assessed as reduction in paw edema at 0.3 mg/kg, po administered via gavage once daily and measured at day 13 to 20 by plethysmometric method; assay type: functional, organism-based; details: time 13-20 day
Rattus norvegicus [27] = test: Antiinflammatory activity in complete freund's adjuvant-induced Lewis rat model of arthritis assessed as increase in paw volume at 1 mg/kg, po administered via gavage once daily by plethysmometric method; assay type: functional, organism-based
Rattus norvegicus [28] = test: Reduction in circulating lymphocytes count in Lewis rat at 0.3 mg/kg, po measured at 4 hrs by hematology analyzer based analysis; assay type: functional; parameters: scale not given: the % may be the effect or the level left
[29] = Reduction in circulating lymphocytes count in Lewis rat at 0.3 mg/kg, po measured at 24 hrs by hematology analyzer based analysis; assay type: ADME, organism-based; parameters: scale not given: the % may be the effect or the level left; details: in vivo
[30] = AUC ratio in orally dosed human blood assessed as phosphate metabolite to parent compound; assay type: ADME, organism-based; details: po
[31] = Half life in Lewis rat at 1 mg/kg, po measured at 4 to 72 hrs; assay type: ADME, organism-based; details: in vivo, time 4-72 hrs; how it was run: as §5
[32] = AUC ratio in orally dosed Beagle dog blood assessed as phosphate metabolite to parent compound; assay type: ADME, organism-based, Canis lupus familiaris; details: in vivo, po
How it was run: (§6)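 Phosphate-to-parent ratio computed as blood AUC ratio after oral dosing in rats, dogs and monkeys.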

[33] = Pulmonary toxicity in Lewis rat assessed as fold elevation of BAL protein content at 1 mg/kg, po by chemistry analyzer based analysis relative to control; assay type: organism-based; details: in vivo; how it was run: as §2
[34] = AUC ratio in orally dosed Sprague-Dawley rat blood assessed as phosphate metabolite to parent compound; assay type: ADME, organism-based; details: in vivo, po; how it was run: as §6
[35] = Reduction in circulating lymphocytes count in Lewis rat at 1 mg/kg, po measured at 24 hrs by hematology analyzer based analysis; assay type: organism-based; parameters: scale not given: the % may be the effect or the level left; details: in vivo; how it was run: as §1
[36] = AUC ratio in orally dosed cynomolgus monkey blood assessed as phosphate metabolite to parent compound; assay type: ADME, organism-based, Macaca fascicularis; details: in vivo, po; how it was run: as §6
[37] = Drug metabolism in Lewis rat blood assessed as concentration of parent compound at 1 mg/kg, po measured at 24 hrs by LC-MS/MS analysis; assay type: ADME, organism-based; details: Lewis, blood, read-out: Ct; how it was run: as §1
Rattus norvegicus [38] = test: Reduction in circulating lymphocytes count in Lewis rat at 1 mg/kg, po measured at 4 hrs by hematology analyzer based analysis; assay type: functional; parameters: scale not given: the % may be the effect or the level left; how it was run: as §1
[39] = Drug metabolism in Lewis rat blood assessed as phosphate ester metabolite to parent ratio at 1 mg/kg, po measured at 24 hrs by LC-MS/MS analysis; details: in vivo
[40] = Drug concentration in Lewis rat blood assessed as concentration of parent compound at 1 mg/kg, po measured at 4 hrs by LC-MS/MS analysis; assay type: ADME, organism-based; details: Lewis, blood, read-out: Ct; how it was run: as §1
[41] = Ratio of drug metabolism in Lewis rat blood assessed as phosphate ester metabolite to parent drug at 5 mg/kg, po measured at 24 hrs by LC-MS/MS analysis; assay type: ADME, organism-based; details: in vivo; how it was run: as §1

Compound: CCCCCC[C@@H]1CCc2cc([C@H]3CC[C@](N)(COP(=O)(O)O)C3)ccc2C1
- IC50 [1]: 2.5 nM

Compound: COCCCCC[C@@H]1CCc2cc([C@H]3CC[C@](N)(COP(=O)(O)O)C3)ccc2C1
- EC50 [2]: > 1000 nM
- EC50 [3]: 4.9 nM
- EC50 [4]: 2.1 nM
- EC50 [5]: 2.7 nM
- IC50 [6]: 0.016 nM

Compound: COCCCC1CCc2cc([C@H]3CC[C@](N)(CO)C3)ccc2C1 (stereo in doubt; 22b)
- concentration [7]: 215 nM
- fold change (FC) [8]: 1.6
- concentration [9]: 86 nM
- Activity [10]: -25%
- Activity [11]: 66%
- Activity [12]: -20%
- Ratio [13]: 0.9
- Activity (Rattus norvegicus [14]): 62%
- t1/2 [15]: 14 h

Compound: CCCOCCOC[C@@H]1CCc2cc([C@H]3CC[C@](N)(CO)C3)ccc2C1
- concentration at 4 h [16]: 360 nM
- Activity (Rattus norvegicus [17]): 72%
- concentration at 24 h [18]: 28 nM
- Activity [19]: 70%
- fold change (FC) [20]: 1.4

Compound: CCCCCSC[C@H]1CCc2cc([C@H]3CC[C@](N)(CO)C3)ccc2C1
- Ct [21]: Bld
- Activity [22]: 0%
- Activity [23]: 56%
- Ct [24]: Bld
- Activity [10]: -41%
- Activity [12]: -29%

Compound: COCCCCCC1CCc2cc([C@H]3CC[C@](N)(CO)C3)ccc2C1 (single isomer, unassigned; 24)
- Activity (Rattus norvegicus [25]): Dose-dependent effect
- Activity (Rattus norvegicus [26]): inactive
- Activity (Rattus norvegicus [27]): inactive

Compound: C/C=C\CCC[C@@H]1CCc2cc([C@H]3CC[C@](N)(CO)C3)ccc2C1
- Activity (Rattus norvegicus [28]): 0%
- Activity [29]: 22%

Compound: CCCCCC[C@@H]1CCc2cc([C@H]3CC[C@](N)(CO)C3)ccc2C1 [BMS-986104]
- Ratio AUC [30]: 0.1
- half-life [31]: > 100 h
- Ratio AUC [32]: 2.4
- fold change (FC) [33]: 1.1
- Ratio AUC [34]: 2.5
- Activity [10]: -33%
- Activity [35]: 76%
- Ratio AUC [36]: 0.3
- concentration at 24 h [37]: 51 nM
- Activity (Rattus norvegicus [38]): 23%
- Ratio [39]: 1.2
- Activity [12]: -2%
- concentration at 4 h [40]: 36 nM

Compound: CCCC[S+]([O-])C[C@@H]1CCc2cc([C@H]3CC[C@](N)(CO)C3)ccc2C1 (stereo not given in full)
- concentration at 4 h [16]: 109 nM
- Activity (Rattus norvegicus [17]): 0%
- Ratio [41]: 2.3
- concentration at 24 h [18]: 10 nM
- Activity [19]: 75%
- fold change (FC) [20]: 1.5
